Test results taken from ChEMBL document CHEMBL4390653, “Potential anti-herpes and cytotoxic action of novel semisynthetic digitoxigenin-derivatives” (Eur J Med Chem, 2019).

Assays:
Human alphaherpesvirus 1 [1] = test: Potency index, ratio of IC50 for acyclovir to IC50 for test compound for antiviral activity against acyclovir-sensitive Herpes simplex virus 1 KOS infected in African green monkey Vero cells assessed as inhibition of viral replication after 48 hrs by naphthol blue-black staining-based plaque reduction assay; assay type: functional, strain KOS
[2] = Cytotoxicity against African green monkey Vero cells assessed as reduction in cell viability after 48 hrs by SRB assay; assay type: cell-based; conditions: chlorocebus sabaeus
Outline: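 Vero cells in MEM with 10% FBS, seeded at 2.5 × 10^4 cells/well. Exposed to a range of concentrations for 48 h at 37 °C, 5% CO2, then sulforhodamine B total-protein staining. CC50 is the concentration reducing viability by 50% versus untreated controls, from nonlinear regression; mean ± SD of three independent experiments.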

Human alphaherpesvirus 1 [3] = test: (§1) Antiviral activity against acyclovir-sensitive Herpes simplex virus 1 KOS infected in African green monkey Vero cells assessed as inhibition of viral replication after 48 hrs by naphthol blue-black staining-based plaque reduction assay; assay type: functional, organism-based; conditions: Human alphaherpesvirus 1, strain KOS
Outline: (§2)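 Vero cells in MEM with 10% FBS, 37 °C, 5% CO2. Confluent monolayers (2.5 × 10^5 cells/well) infected with about 100 PFU for 1 h at 37 °C. Non-cytotoxic concentrations were added after infection. Cells were then PBS-washed and overlaid with MEM plus 1.5% carboxymethylcellulose, with or without compound, for 48 h. Fixed, naphthol blue-black stained, plaques counted under a stereomicroscope. IC50 versus untreated controls by nonlinear regression; mean of three independent experiments.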

[4] = as §1, with “Selectivity index, ratio of Cytotoxicity against African green monkey Vero cells assessed as reduction in cell viability after 48 hrs by SRB assay to Antiviral” for “Antiviral”; assay type: toxicity; conditions: Vero cells infected with HSV-1 KOS, read-out: Ratio CC50/IC50
Outline: (§3)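 Selectivity index = CC50 in Vero cells (SRB, 48 h) divided by plaque-reduction IC50 for the same virus strain.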

Human alphaherpesvirus 1 [5] = test: (§4) Antiviral activity against acyclovir-resistant Herpes simplex virus 1 29-R infected in African green monkey Vero cells assessed as inhibition of viral replication after 48 hrs by naphthol blue-black staining-based plaque reduction assay; assay type: functional, organism-based; conditions: Human alphaherpesvirus 1, 29-R, Vero, 48 h; read-out: IC50; outline: as §2
[6] = as §4, with “Selectivity index, ratio of Cytotoxicity against African green monkey Vero cells assessed as reduction in cell viability after 48 hrs by SRB assay to Antiviral” for “Antiviral”; assay type: toxicity; conditions: Vero cells infected with HSV-1 29-R, read-out: Ratio CC50/IC50; outline: as §3
Human alphaherpesvirus 2 [7] = test: (§5) Antiviral activity against Herpes simplex virus 2-333 infected in African green monkey Vero cells assessed as inhibition of viral replication after 48 hrs by naphthol blue-black staining-based plaque reduction assay; assay type: functional, organism-based; conditions: Human alphaherpesvirus 2, 333, Vero; outline: as §2
[8] = as §5, with “Selectivity index, ratio of Cytotoxicity against African green monkey Vero cells assessed as reduction in cell viability after 48 hrs by SRB assay to Antiviral” for “Antiviral”; assay type: toxicity; conditions: Vero cells infected with HSV-2 333, read-out: Ratio CC50/IC50; outline: as §3
Human alphaherpesvirus 2 [9] = test: Potency index, ratio of IC50 for acyclovir to IC50 for test compound for antiviral activity against Herpes simplex virus 2-333 infected in African green monkey Vero cells assessed as inhibition of viral replication after 48 hrs by naphthol blue-black staining-based plaque reduction assay; assay type: functional
HCT-8 = test: Cytotoxicity against human HCT8 cells assessed as inhibition of cell viability after 48 hrs by SRB assay; assay type: functional, cell-based; conditions: HCT-8, 48 h
Outline: (§6)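 Cells seeded at 2.5 × 10^4 per well and exposed to a concentration range for 48 h, then SRB total-protein stain. PC3 grown in phenol-red-free DMEM with 1% glutamine; LNCaP in phenol-red-free RPMI 1640 with glutamine and non-essential amino acids. HCT-8 and H460 in RPMI 1640. MRC-5 (plus glutamine and non-essential amino acids) and primary gingival fibroblasts in DMEM. All media had 10% FBS, 37 °C, 5% CO2. Paclitaxel was the reference. IC50 versus untreated controls by nonlinear regression, three independent experiments.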

LNCaP = test: Cytotoxicity against human LNCAP cells assessed as inhibition of cell viability after 48 hrs by SRB assay; assay type: functional, cell-based; outline: as §6
PC-3 = test: Cytotoxicity against human PC3 cells assessed as inhibition of cell viability after 48 hrs by SRB assay; assay type: functional, cell-based; conditions: PC-3, 48 h; outline: as §6
NCI-H460 = test: Cytotoxicity against human H460 cells assessed as inhibition of cell viability after 48 hrs by SRB assay; assay type: functional, cell-based; conditions: NCI-H460, 48 h; outline: as §6
MRC5 = test: Cytotoxicity against human MRC5 cells assessed as inhibition of cell viability after 48 hrs by SRB assay; assay type: cell-based; conditions: MRC5, 48 h; outline: as §6
[10] = Cytotoxicity against human HGF cells assessed as inhibition of cell viability after 48 hrs by SRB assay; assay type: cell-based; outline: as §6
[11] = Inhibition of porcine cortex Na+/K+-ATPase alpha1/2/3 subunit using ATP as substrate preincubated for 30 mins followed by substrate addition and measured after 30 mins by malachite green reagent-based assay; set-up: species or system Sus scrofa
A549 = test: Cytotoxicity against human A549 cells assessed as inhibition of cell viability after 48 hrs by SRB assay; assay type: functional, cell-based; conditions: A549, 48 h

Row | SMILES | Ratio IC50 (Human alphaherpesvirus 1 [1]) | CC50 at 48 h [2] | IC50 (Human alphaherpesvirus 1 [3]) | selectivity ratio at 48 h [4] | IC50 (Human alphaherpesvirus 1 [5]) | selectivity ratio at 48 h [6] | IC50 (Human alphaherpesvirus 2 [7]) | selectivity ratio at 48 h [8] | Ratio IC50 (Human alphaherpesvirus 2 [9]) | IC50 (HCT-8) | IC50 (LNCaP) | IC50 (PC-3) | IC50 (NCI-H460) | IC50 (MRC5) | IC50 [10] | IC50 [11] | IC50 (A549)
1 | C[C@]12CC[C@H](NC(=O)CO)C[C@H]1CC[C@@H]1[C@@H]2CC[C@]2(C)[C@@H](C3=CC(=O)OC3)CC[C@]12O | 6 | > 300000 nM | 240 nM | > 1250 | 190 nM | > 1580 | 300 nM | > 1000 | 11 | 690 nM | 810 nM | 420 nM | 260 nM | 250 nM | 1670 nM | 843 nM | –
2 | C[C@@H](O)[C@H](O)[C@@H](O)CCN[C@H]1CC[C@@]2(C)[C@H](CC[C@@H]3[C@@H]2CC[C@]2(C)[C@@H](C4=CC(=O)OC4)CC[C@]32O)C1 | – | > 300000 nM | 1460 nM | > 206 | 3230 nM | > 92.9 | 1270 nM | > 236 | – | 1250 nM | 2460 nM | 1220 nM | 370 nM | 550 nM | 2550 nM | 2040 nM | 680 nM
3 | C[C@]12CC[C@H](NC(=O)CNc3ccc(C#N)cc3)C[C@H]1CC[C@@H]1[C@@H]2CC[C@]2(C)[C@@H](C3=CC(=O)OC3)CC[C@]12O | – | > 300000 nM | 600 nM | > 500 | 420 nM | > 714 | 1000 nM | > 300 | – | 1250 nM | 2080 nM | 910 nM | 250 nM | 1060 nM | 2090 nM | 4160 nM | 540 nM
4 | C[C@]12CC[C@H](NC(=O)CNCCO)C[C@H]1CC[C@@H]1[C@@H]2CC[C@]2(C)[C@@H](C3=CC(=O)OC3)CC[C@]12O | 6 | > 300000 nM | 230 nM | > 1300 | 180 nM | > 1670 | 270 nM | > 1110 | 12 | 90 nM | 130 nM | 180 nM | 70 nM | 130 nM | 660 nM | 1990 nM | 190 nM
